Measured values reported in ChEMBL document CHEMBL4364294 (J Med Chem, 2019).

What was measured:
[1] = AUC (0 to infinity) in Sprague-Dawley rat at 25 mg/kg, po administered as single dose; assay type: ADME, organism-based; parameters: dose 25 mg/kg, time infinity, route oral; conditions: in vivo
In short: (§1)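 Sprague-Dawley rats were given single doses, intravenous at 10–50 mg/kg or oral at 10, 25 and 50 mg/kg. Plasma PK parameters were CL, AUC0-inf, t1/2, Cmax and %F.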

[2] = Aqueous solubility of the compound at pH 1; assay type: physicochemical
[3] = Oral bioavailability in dog at 50 mg/kg administered as single dose; assay type: ADME, organism-based, Canis lupus familiaris; conditions: in vivo
In short: (§2)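 Dogs were dosed once, by iv injection or orally, with oral doses spanning 5 to 50 mg/kg. Plasma pharmacokinetic parameters were derived: CL, AUC0-inf, t1/2, Cmax and %F.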

[4] = Half life in C57Bl6 mouse at 100 mg/kg, po administered as single dose; assay type: ADME, organism-based; conditions: in vivo
In short: (§3)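 C57Bl/6 mice were given single intravenous or oral doses (oral at 10 and 100 mg/kg). Plasma PK parameters were CL, AUC0-inf, t1/2, Cmax and %F.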

[5] = Cmax in Sprague-Dawley rat at 25 mg/kg, po administered as single dose; assay type: ADME, organism-based; parameters: dose 25 mg/kg, route oral; conditions: in vivo; in short: as §1
[6] = AUC (0 to infinity) in dog at 1 mg/kg, iv administered as single dose; assay type: ADME, organism-based, Canis lupus familiaris; parameters: dose 1 mg/kg, route intravenous, time infinity; conditions: in vivo
In short: (§4)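 Dogs were given single intravenous doses, or oral doses from 5 to 50 mg/kg. Plasma PK parameters were CL, AUC0-inf, t1/2, Cmax and %F.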

[7] = Clearance in dog at 25 mg/kg, iv administered as single dose; assay type: ADME, organism-based, Canis lupus familiaris; conditions: in vivo; in short: as §4
[8] = Stability in human microsomes assessed as parent compound remaining after 90 mins in presence of phase 1 and 2 metabolic cofactors; assay type: ADME, Microsome; conditions: read-out: Stability
[9] = Half life in dog at 10 mg/kg, iv administered as single dose; assay type: ADME, organism-based, Canis lupus familiaris; conditions: in vivo; in short: as §2
[10] = Cmax in Sprague-Dawley rat at 10 mg/kg, po administered as single dose; assay type: ADME, organism-based; parameters: dose 10 mg/kg, route oral; conditions: in vivo; in short: as §1
[11] = Half life in dog at 25 mg/kg, iv administered as single dose; assay type: ADME, organism-based, Canis lupus familiaris; conditions: in vivo; in short: as §2
[12] = Half life in dog at 3 mg/kg, iv administered as single dose; assay type: ADME, organism-based, Canis lupus familiaris; conditions: in vivo; in short: as §2
[13] = AUC (0 to 12 hrs) in dog at 200 mg/kg administered twice daily for 28 days with 2 week recovery; assay type: ADME, organism-based, Canis lupus familiaris; parameters: dose 200 mg/kg, time < 12 hr; conditions: in vivo
[14] = Oral bioavailability in dog at 5 mg/kg administered as single dose; assay type: ADME, organism-based, Canis lupus familiaris; conditions: in vivo; in short: as §2
[15] = AUC (0 to infinity) in Sprague-Dawley rat at 50 mg/kg, po administered as single dose; assay type: ADME, organism-based; parameters: dose 50 mg/kg, route oral, time infinity; conditions: in vivo; in short: as §1
[16] = Tmax in Sprague-Dawley rat at 10 to 50 mg/kg, po administered as single dose; assay type: ADME, organism-based; conditions: in vivo
In short: (§5)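 Sprague-Dawley rats each received one dose of drug, either iv across 10-50 mg/kg or orally at 10, 25 and 50 mg/kg. Plasma pharmacokinetics covered CL, AUC0-inf, t1/2, Cmax and Tmax. Oral bioavailability (%F) was obtained from the oral and iv exposures.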

[17] = Half life in Sprague-Dawley rat at 25 mg/kg, po administered as single dose; assay type: ADME, organism-based; conditions: in vivo; in short: as §5
[18] = Clearance in Sprague-Dawley rat at 50 mg/kg, iv administered as single dose; assay type: ADME, organism-based; conditions: in vivo; in short: as §1
[19] = Cmax in dog at 150 mg/kg, po administered as single dose; assay type: ADME, organism-based, Canis lupus familiaris; parameters: dose 150 mg/kg, route oral; conditions: in vivo
[20] = Toxicity in dog administered twice daily for 28 days with 2 week recovery; parameters: species or system Canis lupus familiaris; conditions: in vivo
In short: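 Rats and dogs underwent 28-day repeat-dose studies with twice-daily dosing, followed by a 2-week recovery period. The NOAEL (mg/kg/dose BID) was established, and the matching systemic exposure was reported as AUC0-inf.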

[21] = Intrinsic clearance in human liver microsomes; assay type: ADME, Microsome; conditions: read-out: CLH
[22] = AUC (0 to infinity) in C57Bl6 mouse at 50 mg/kg, iv administered as single dose; assay type: ADME, organism-based; parameters: dose 50 mg/kg, route intravenous, time infinity; conditions: in vivo; in short: as §3
[23] = Oral bioavailability in C57Bl6 mouse at 100 mg/kg administered as single dose; assay type: ADME, organism-based; conditions: in vivo
In short: (§6)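 C57Bl/6 mice received a single oral dose of 10 or 100 mg/kg, with iv dosing run for comparison. Plasma AUC0-inf, t1/2, Cmax and oral bioavailability (%F) were determined.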

[24] = Clearance in dog at 3 mg/kg, iv administered as single dose; assay type: ADME, organism-based, Canis lupus familiaris; conditions: in vivo; in short: as §4
[25] = Oral bioavailability in C57Bl6 mouse at 10 mg/kg administered as single dose; assay type: ADME, organism-based; conditions: in vivo; in short: as §6
[26] = AUC (0 to infinity) in dog at 25 mg/kg, iv administered as single dose; assay type: ADME, organism-based, Canis lupus familiaris; parameters: dose 25 mg/kg, route intravenous, time infinity; conditions: in vivo; in short: as §4
[27] = AUC (0 to infinity) in dog at 150 mg/kg, po administered as single dose; assay type: ADME, organism-based, Canis lupus familiaris; parameters: dose 150 mg/kg, time infinity, route oral; conditions: in vivo
[28] = Oral bioavailability in dog at 15 mg/kg administered as single dose; assay type: ADME, organism-based, Canis lupus familiaris; conditions: in vivo; in short: as §2
[29] = Stability in rat microsomes assessed as parent compound remaining after 90 mins in presence of phase 1 and 2 metabolic cofactors; assay type: ADME, Microsome; conditions: read-out: Stability
[30] = AUC (0 to infinity) in Sprague-Dawley rat at 50 mg/kg, iv administered as single dose; assay type: ADME, organism-based; parameters: dose 50 mg/kg, time infinity, route intravenous; conditions: in vivo; in short: as §1
[31] = AUC (0 to infinity) in dog at 50 mg/kg, po administered as single dose; assay type: ADME, organism-based, Canis lupus familiaris; parameters: dose 50 mg/kg, route oral, time infinity; conditions: in vivo; in short: as §4
[32] = Half life in Sprague-Dawley rat at 50 mg/kg, iv administered as single dose; assay type: ADME, organism-based; conditions: in vivo; in short: as §5
[33] = Cmax in C57Bl6 mouse at 10 mg/kg, po administered as single dose; assay type: ADME, organism-based; parameters: dose 10 mg/kg, route oral; conditions: in vivo; in short: as §3
[34] = Half life in C57Bl6 mouse at 50 mg/kg, iv administered as single dose; assay type: ADME, organism-based; conditions: in vivo; in short: as §3
[35] = Drug uptake in C57Bl6 mouse plasma at 50 mg/kg, po administered as single dose measured at 1 hr post-dose; assay type: ADME, organism-based; conditions: in vivo
In short: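 C57Bl/6 mice received a single oral dose of 50 mg/kg. Drug levels were compared in plasma and other organs over time after dosing.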

[36] = Half life in C57Bl6 mouse at 10 mg/kg, po administered as single dose; assay type: ADME, organism-based; conditions: in vivo; in short: as §3

AUC(0-inf) [1]: 7980 ng·h/mL
solubility [2]: > 200 µM
bioavailability [3]: 43%
half-life [4]: 3.3 h
Cmax [5]: 6420 ng/mL
AUC(0-inf) [6]: 282 ng·h/mL
clearance [7]: 41.4 mL/min/kg
remaining at […] [8]: > 85%
half-life [9]: 4.8 h
Cmax [10]: 1560 ng/mL
half-life [11]: 6.9 h
half-life [12]: 1.6 h
AUC at 12 h [13]: 22600 ng·h/mL
bioavailability [14]: 13.7%
AUC(0-inf) [15]: 15400 ng·h/mL
Tmax [16]: 0.5 h
half-life [17]: 1.15 h
clearance [18]: 23.2 mL/min/kg
Cmax [19]: 40400 ng/mL
predicted hepatic clearance [21]: 8.52 mL/min/kg
AUC(0-inf) [22]: 34600 ng·h/mL
bioavailability [23]: 87%
clearance [24]: 56.1 mL/min/kg
bioavailability [25]: 69%
AUC(0-inf) [26]: 10000 ng·h/mL
AUC(0-inf) [27]: 57800 ng·h/mL
bioavailability [28]: 22.3%
remaining at […] [29]: > 85%
AUC(0-inf) [30]: 35000 ng·h/mL
AUC(0-inf) [31]: 8640 ng·h/mL
half-life [32]: 1 h
Cmax [33]: 2260 ng/mL
half-life [34]: 3 h
Drug uptake [35]: Active
half-life [36]: 1.2 h
Compound: O[C@H](C[C@H]1c2c(F)cccc2-c2cncn21)[C@H]1CC[C@H](O)CC1 [NAVOXIMOD]
NOAEL at 28 days [20]: 200 mg/kg
